ATG4B inhibitor = ATG4B (human) cysteine protease inhibition. Q9Y4P1. ATG4B cleavage of LC3-PLA2, NBD-HPC fluorescence, 1 h. inhibition, % at 8.33 µM. actives 0.51% (n = 340,000). AID 504462; in the data active means inhibition above about 40%
rCAG binder = molecules binding r(CAG) RNA repeats; r(CAG) RNA repeat, TO-PRO-1 dye displacement fluorescence; actives 1.3% (n = 370,000); inhibition, % at 3 µM; AID 651821;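 active means inhibition above the plate cutoff, the mean of all test compounds on that plate plus 3 SD, cut at about 35% in these data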;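 further: higher means more dye released from RNA so lower well fluorescence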
CSN deneddyl inh = inhibitors of human CSN-mediated cullin deneddylation; Purified CSN, SCF-Nedd8-OG deneddylation, fluorescence polarization; Q92905; inhibition, % at 12.5 µM; actives 0.38% (n = 360,000);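 active means pattern-corrected inhibition above about 35%, with an unprinted fluorescence ratio check between 0.5 and 1.5, limit read from the data, passing the limit was not always enough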
Target sequence (Q92905 whole entry, looked up, one chain of several): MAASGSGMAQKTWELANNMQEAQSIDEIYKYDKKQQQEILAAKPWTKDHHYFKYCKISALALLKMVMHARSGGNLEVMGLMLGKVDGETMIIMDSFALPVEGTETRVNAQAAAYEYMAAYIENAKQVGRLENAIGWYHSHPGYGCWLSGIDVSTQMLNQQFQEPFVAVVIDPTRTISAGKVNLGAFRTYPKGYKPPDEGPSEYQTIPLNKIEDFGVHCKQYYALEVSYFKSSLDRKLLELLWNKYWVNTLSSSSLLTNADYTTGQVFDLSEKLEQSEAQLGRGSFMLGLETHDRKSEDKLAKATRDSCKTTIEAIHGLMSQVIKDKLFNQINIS
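Schedule: reaction 90 min, room temperature / Assay system: HEK293T-derived human Csn5 enzyme / Input: Csn5 at 0.24 nM final / Measure: inhibition of Csn5 cleavage, % / Control set: substrate-only high control, full reaction low control / Technique: fluorescence polarization of the substrate / Buffer or medium: Tris/NaCl/DTT buffer, pH 7.5 / Reagent: SCFSkp2-Nedd8OG substrate at 10 nM final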
UHRF1 binding = human UHRF1 methylated DNA binding inhibitors; Q96T88; UHRF1 binding to methylated oligo, TR-FRET; inhibition, % at 4.4 µM; actives 0.75% (n = 370,000); AID 687016; in the data active means inhibition above about 21%;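 further: UHRF1 SRA domain binding a hemimethylated CpG hairpin DNA probe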
MBD2 inh = inhibitors of human MBD2 binding to methylated oligonucleotide; Q9UBB5; TR-FRET; inhibition, % at 4.4 µM; actives 0.31% (n = 370,000); AID 686964; in the data active means inhibition above about 13%
Target sequence (Q9UBB5 whole entry, looked up): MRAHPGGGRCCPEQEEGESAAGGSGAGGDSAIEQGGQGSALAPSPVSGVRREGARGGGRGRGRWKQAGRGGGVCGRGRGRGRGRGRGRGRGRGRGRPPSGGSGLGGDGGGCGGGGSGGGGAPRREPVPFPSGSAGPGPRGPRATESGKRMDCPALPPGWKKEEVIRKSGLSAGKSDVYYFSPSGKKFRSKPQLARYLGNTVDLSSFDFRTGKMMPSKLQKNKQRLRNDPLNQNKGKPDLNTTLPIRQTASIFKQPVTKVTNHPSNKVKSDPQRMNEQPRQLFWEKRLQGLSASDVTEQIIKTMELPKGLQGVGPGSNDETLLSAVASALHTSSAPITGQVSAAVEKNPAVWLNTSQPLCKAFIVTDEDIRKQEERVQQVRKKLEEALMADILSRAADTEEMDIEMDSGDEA
LEDGF integ inh = blocks HIV-1 LEDGF/p75-dependent DNA integration. inhibition, % at 3.7 µM. AID 743269. TR-FRET IN-LEDGF/p75 DNA integration, Eu/Cy5. actives 0.64% (n = 370,000);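 active means inhibition above the screen-wide mean plus 3 SD, cut at about 13% in these data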;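 further: signal is the Cy5 over europium emission ratio at 671 and 618 nm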
rCAG binder conf = r(CAG) RNA repeat binding, confirmation; shares compounds with rCAG binder; TO-PRO-1 dye displacement fluorescence; inhibition, % at 3 µM; actives 70% (n = 4,300);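 active means inhibition above a per-plate cutoff, the mean inhibition of sample wells plus 3 SD, cut at about 35% in these data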;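 further: loss of TO-PRO-1 fluorescence as compound displaces dye from 1x1 AA loop RNA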
dCAG dye counter = counter-screen for rCAG RNA binders: DNA CAG dye complex inhibitors; shares compounds with rCAG binder; d(CAG) DNA oligo TO-PRO-1 dye displacement, fluorescence; inhibition, % at 3 µM; actives 94% (n = 4,300); AID 652068;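 active means inhibition above its plate's cutoff, the mean test-well inhibition plus 3 SD, cut at about 4.8% in these data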;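 further: hits displace the dye from DNA and so lower well fluorescence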
DNA CAG DR = counter-screen for rCAG binders: inhibitors of DNA CAG TO-PRO-1 complex | actives 20% (n = 250) | shares compounds with rCAG binder | DNA CAG/GTC duplex TO-PRO-1 dye displacement fluorescence | IC50, µM | AID 686960; in the data active means IC50 below about 10 µM
Of the large screens only hits and unclear results are named; the others gave an inactive call (follow-up assays come after a bar, where shown). Shown are actives, neighbours in structure and some others; about 3.1% of the full set was active somewhere.

CS(=O)(=O)c1ccc2nc(NC(=O)c3ccc(NS(=O)(=O)c4ccc(F)c(F)c4)cc3)sc2c1	rCAG binder 35.8 | rCAG binder conf 66.5 | dCAG dye counter 26.6
Cc1ccc(OC(C)C(=O)Nc2ccc(S(=O)(=O)Nc3nccs3)cc2)cc1 (stereo unspecified)	rCAG binder 37.6 | rCAG binder conf inactive | dCAG dye counter 6.5
CCN(C[C@H]1N[C@@](C)(C(=O)OC)[C@H]2C(=O)N(C)C(=O)[C@@H]12)C(=O)Nc1ccc(F)cc1	none
CCN(CC)C(=O)COC(=O)c1cc(-c2ccco2)nc2ccccc12	none
Cc1cc(C)c(S(=O)(=O)Nc2nnc(CC(C)C)s2)c(C)c1	rCAG binder 48.9 | rCAG binder conf inactive | dCAG dye counter 8.4
O=S(=O)(Nc1cc(Cl)ccc1-n1cncn1)c1cc(Br)ccc1Br	rCAG binder 57.5 | rCAG binder conf 56.0 | dCAG dye counter 20.9
O=C(Cn1c(=O)c2cccn2c2cccnc21)NCCCN1CCN(c2ccc(Cl)cc2)CC1	none (no result: ATG4B inhibitor, rCAG binder, CSN deneddyl inh)
O=c1cc(CSc2nnnn2-c2ccccc2)nc(Nc2ccc(F)cc2)[nH]1	rCAG binder 42.8 | rCAG binder conf 42.5 | dCAG dye counter 14.8
CC(C)CN1C(=O)[C@@]2(CC(=O)N(C)C2c2ccccc2)c2cc(-n3cc(-c4ccccc4)nn3)ccc21 (stereo partly specified)	none (no result: ATG4B inhibitor, CSN deneddyl inh)
COCCCNC(=O)C[C@H]1C[C@@]2(C(=O)OC)C(=C[C@H](COCc3ccccc3)O[C@@H]2C)N(Cc2ccccc2)C1=O	none (no result: ATG4B inhibitor, CSN deneddyl inh)
Cc1cc[n+](-c2nc3ccccc3nc2C(=C=[N-])C#N)cc1	none
O=C(O)COc1ccccc1/C=N/NC(=O)Cc1csc(Nc2cccc(C(F)(F)F)c2)n1	rCAG binder 59 | rCAG binder conf 55 | dCAG dye counter 17
Cc1cccc(S(=O)(=O)NC(=O)C2(C)CCN2C(=O)C2(c3ccc(Cl)cc3)CCC2)c1 (stereo unspecified)	rCAG binder 42.0 (no result: ATG4B inhibitor) | rCAG binder conf 41.8 | dCAG dye counter 10.6
Nc1[nH]n2c(=O)c3c(nc2c1N=Nc1ccccc1)CCCC3	rCAG binder 34.6 | rCAG binder conf inactive | dCAG dye counter inactive
C=CCN1C(=O)/C(=C/c2ccc(OC(C)=O)c(OCC)c2[N+](=O)[O-])SC1=S	rCAG binder 80 | rCAG binder conf 42 | dCAG dye counter 12
CCOC(=O)C1=C(C)N(C[C@@H]2CC[C@@H](Cc3ccc(-c4ccccc4)cc3)O2)C(=O)NC1c1ccc(SCc2ccco2)c([N+](=O)[O-])c1 (stereo partly specified)	rCAG binder 49 | rCAG binder conf 36 | dCAG dye counter 19
CCOc1ccc(-c2ccc(/C=C3/C(=N)N4C(C)=CSC4=NC3=O)o2)c([N+](=O)[O-])c1	rCAG binder 48.6 | rCAG binder conf inactive | dCAG dye counter 12.5
CC(C)(C)c1ccc(/C=C2\Oc3cc(O)ccc3C2=O)cc1	rCAG binder 58.0 | rCAG binder conf 49.9 | dCAG dye counter 16.2
CC1(C(=O)NS(=O)(=O)c2ccc(Cl)s2)CCN1C(=O)C1(c2ccc(Cl)cc2)CCC1 (stereo unspecified)	rCAG binder 62.4 (no result: ATG4B inhibitor) | rCAG binder conf 59.4 | dCAG dye counter 21.1
CCOc1ccc([C@@H]2CC=C(C(=O)O)[C@H](c3cccc(Cl)c3)N2S(=O)(=O)c2ccc(C)cc2)cc1	rCAG binder 69.3 | rCAG binder conf 70.5 | dCAG dye counter 33.2 | DNA CAG DR inactive
CC1(C(=O)NS(=O)(=O)c2cccs2)CCN1C(=O)C1(c2ccccc2)CCCC1 (stereo unspecified)	none (no result: ATG4B inhibitor)
COc1ccc(/C=C2\SC(=S)N(C(C(=O)O)c3ccccc3)C2=O)c(OC)c1 (stereo unspecified)	rCAG binder 79 | rCAG binder conf 79 | dCAG dye counter 45
CC1(C(=O)NS(=O)(=O)c2ccccc2)CCN1C(=O)C1(c2ccc(Cl)cc2)CCC1 (stereo unspecified)	none (no result: ATG4B inhibitor)
CCC[C@@H](/C=C/C(=O)OC(C)(C)C)Sc1ccccc1OC	none (no result: ATG4B inhibitor, CSN deneddyl inh)
NC(c1ccccc1)c1csc(NC(=O)Nc2cccc(Cl)c2)n1 (stereo unspecified)	rCAG binder 48 (no result: ATG4B inhibitor) | rCAG binder conf 37 | dCAG dye counter 17
CCN(CC)C(=O)CC[C@H]1CC[C@]2(CCCN(Cc3ccccc3)C2)O1	none (no result: ATG4B inhibitor, CSN deneddyl inh)
Cc1cc(Nc2ccccc2)nc(NCc2ccccc2)n1	none
O=C(NCC(c1cccs1)N1CCOCC1)c1ccccc1NS(=O)(=O)c1cccc([N+](=O)[O-])c1 (stereo unspecified)	rCAG binder 48.1 | rCAG binder conf 39.6 | dCAG dye counter 11.0
Cc1ccc([C@@H]2CC=C(C(=O)O)[C@H](c3ccc(F)cc3)N2S(=O)(=O)c2ccc(C)cc2)cc1	rCAG binder 54.3 | rCAG binder conf 61.4 | dCAG dye counter 24.1
O=C(O)C(Cc1ccccc1)N1C(=O)/C(=C/c2ccccc2)SC1=S (stereo unspecified)	rCAG binder 53 | rCAG binder conf 56 | dCAG dye counter 20
CCCC[C@@H]1C=C(C(=O)O)[C@H](c2ccc3c(c2)OCO3)N1S(=O)(=O)c1ccc(C)cc1	rCAG binder 45.0 | rCAG binder conf 39.0 | dCAG dye counter 11.0
COc1ccc(-c2nc3ccc([N+](=O)[O-])cc3[nH]2)cc1	none
Cc1cccc(CNC(=S)OC2CCC23CCC(c2ccccc2)CC3)c1 (stereo unspecified)	none (no result: ATG4B inhibitor, CSN deneddyl inh)
COc1ccc(-n2c(SCC(=O)Nc3ccc(S(=O)(=O)Nc4nccs4)cc3)nnc2-c2ccccc2)cc1	rCAG binder 78 (no result: ATG4B inhibitor, CSN deneddyl inh) | rCAG binder conf 72 | dCAG dye counter 37
C[C@H](O)[C@@H]1C(=O)N2CCc3c([nH]c4c(-c5ccc6c(c5)OCO6)cccc34)[C@@H]2C[C@@H]1N(C)C(=O)OCc1ccccc1	none (no result: ATG4B inhibitor, CSN deneddyl inh)
COc1ccc(-c2cc(C(F)(F)F)c3c(n2)sc2c(O)cc(=O)[nH]c23)c(OC)c1	rCAG binder 42 | rCAG binder conf 42 | dCAG dye counter 14
S=c1[nH]nc(COc2ccccc2)n1/N=C/C(Cl)=C/c1ccccc1	rCAG binder 51.6 | rCAG binder conf 72.3 | dCAG dye counter 34.4 | DNA CAG DR inactive
Cc1c(NC(=O)C2CCCN(S(=O)(=O)c3ccc(Cl)s3)C2)c(=O)n(-c2ccccc2)n1C (stereo unspecified)	none (no result: ATG4B inhibitor, CSN deneddyl inh)
COc1ccc(S(=O)(=O)N2CCC(c3nc4ccccc4o3)CC2)c(OC)c1	none (no result: ATG4B inhibitor, CSN deneddyl inh)
Cc1c[nH]c2cccc(-c3ccc(OCc4ccccc4)cc3)c12	none (no result: ATG4B inhibitor, CSN deneddyl inh)
O=C(c1ccccc1I)N1CCC(Oc2cccnc2)CC1	none (no result: ATG4B inhibitor, CSN deneddyl inh)
CCOC(=O)CCCNC(=O)O[C@@H]1CC[C@@]23CCCN2C(=O)CCC[C@H]3C1	none (no result: ATG4B inhibitor, rCAG binder, CSN deneddyl inh)
